# Source: PubChem
# A selection: hits, their analogues and other compounds. The true share with any hit is near 1.8%.
# Gli-Sufu block: Gli-Sufu pathway antagonism; inhibition, % at 5 µM; actives 0.74% (n = 340,000); Sufu-KO-LIGHT fibroblasts, Gli luciferase reporter luminescence;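 active = inhibition above about 55%, limit read from the data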;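 also: 0% = DMSO-treated cells and 100% = wells with medium but no cells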
# hiPSC survival: increases survival of single human iPS cells. hiPSC single-cell survival, ATPlite luminescence; 100% = ROCK inhibitor wells, 0% = DMSO. actives 0.044% (n = 360,000). AID 602274. survival enhancement, % at 20 µM; in the data active = survival enhancement above about 18%;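 also: cells exposed to compounds for 16 hours before the ATP read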
# Jurkat NFkB inh: lowers PMA/ionomycin-induced NF-kB signal in Jurkat cells. actives 0.53% (n = 330,000). PMA/ionomycin-induced NF-kB luciferase reporter, luminescence. inhibition, % at 4 µM; in the data active = inhibition above about 50%
# Lipid droplet: modulators of hepatic lipid droplet formation; actives 0.4% (n = 240,000); AML12 mouse hepatocytes, oleate lipid droplets, BODIPY imaging; inhibition, % at 6.5 µM;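 active = lipid droplet intensity inhibited by at least 50%, with more than 500 cells counted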
#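 Test system: AML12 hepatocytes (mouse); reagent: oleate loading, 100 µM; dosing: one dose, 6.5 µM compound; incubation: overnight exposure; signal: fluorescence imaging, 20x objective, two fields per well; read-out basis: % inhibition of corrected integrated BODIPY droplet signal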
# H9c2 TAG inh: inhibitors of triacylglycerol accumulation; H9c2 cells, Nile Red lipid (TAG) fluorescence; cells loaded with 200 µM oleic acid; inhibition, % at 12.5 µM; actives 0.66% (n = 230,000);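 active = pattern-corrected inhibition of lipid staining of at least 50% with the nuclear-stain viability signal not falling by more than 50%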;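 also: 0% = DMSO wells and 100% = triacsin C control wells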
# 697 NFkB inh: inhibitors of the PMA/ionomycin-induced NF-kB reporter in 697 B cells | actives 0.33% (n = 330,000) | AID 435022 | 697 B-cell NF-kB luciferase reporter, 16 h | inhibition, % at 4 µM; in the data active = inhibition above about 35%
# Hep lipid conf: hepatic lipid droplet formation inhibition, confirmed; actives 65% (n = 870); inhibition, % at 5.2 µM; shares compounds with Lipid droplet; AID 463183; AML12 mouse hepatocytes, BODIPY lipid droplet imaging; droplets induced with 100 µM oleic acid;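 active = inhibition of lipid droplet metric at least 50%, with more than 300 cells in each of four replicates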;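 also: plate controls were DMSO with oleic acid for no effect and 5 µM Triacsin-C for full effect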
# AML12 cytotox: counter-screen for cytotoxicity in AML12 mouse hepatocytes; shares compounds with Lipid droplet; DAPI nuclear morphology cytotoxicity imaging; active compounds read high; cells fed 100 µM oleate overnight; z-score at 5 µM; actives 3% (n = 870); AID 463200; in the data active = z-score above about 6.3;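 also: compound exposure lasted overnight at 37 °C before fixation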
# AML12 tox ATP: AML12 hepatocyte cytotoxicity, confirmed; AID 463219; AML12 mouse hepatocyte viability, ATP luminescence; cells loaded with 100 µM oleic acid; cytotoxicity, % at 50 µM; 530 tested, under 10 active; shares compounds with Lipid droplet;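 active = cytotoxicity above 50% in each of four replicates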;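 also: compound exposure lasted overnight at 37 °C before the ATP read; 0% = DMSO-treated cells and 100% = wells with no cells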
# * hit, by the source's call; / = no result shown.
SMILES,Gli-Sufu block,hiPSC survival,Jurkat NFkB inh,Lipid droplet,H9c2 TAG inh,697 NFkB inh,Hep lipid conf,AML12 cytotox,AML12 tox ATP
Cc1cccc(N(Cc2cc(=O)[nH]c3ccccc23)C(=O)CCl)c1,9,0,7,55*,/,-55,80*,0.32,/
CCOc1ccc(CCNC(=O)Nc2cccc(OC)c2)cc1OCC,4,0,4,125*,/,3,110*,-0.61,9
C(=Nn1cnnc1)c1ccc2c(c1)CCC2,/,0,/,/,-3,/,/,/,/
O=C1N=C(N2CCCCC2)S/C1=C\c1ccccc1F,-60,0,-38,-1,11,-36,/,/,/
CC(C)[C@H](NC(=O)c1ccco1)C(=O)N(C)Cc1c(F)cccc1Cl,-10,0,14,-28,/,2,/,/,/
Cc1cccc(NC(=O)CSc2nc3ccccc3nc2N2CCCC2)c1C,0,1,-17,55*,32,-6,63,-0.26,/
c1ccc(Cn2c(-c3ccco3)nc3nc4ccccc4nc32)cc1,-59,-1,-36,/,-2,-35,/,/,/
O=C(/C=C/c1cccs1)Nc1ccncc1,-14,2,-4,-21,/,-38,/,/,/
O=C(c1nn2c(C(F)(F)F)cc(-c3cccs3)nc2c1Cl)N1CCCc2ccccc21,6,-1,3,53*,/,6,26,1.4,/
Cc1ccc(S(=O)(=O)N2CCOCC2)cc1C(=O)N1CCN(S(=O)(=O)c2ccccc2F)CC1,8,0,/,/,-6,/,/,/,/
COc1cccc(COC(=O)Nc2ccccc2)c1OC,/,-1,/,/,/,/,/,/,/
O=C(Nc1ccc(NC(=O)c2cc3ccccc3o2)cc1)c1ccco1,-26,0,8,70*,/,2,65*,-0.081,11
CCOc1cc(N2CCOCC2)c(OCC)cc1NC(=O)COC(=O)c1cccc2ccccc12,12,2,-19,55*,34,-51,101*,1.4,/
CCOc1ccc(CN(C)C(=O)CNC(=O)c2ccc(Br)o2)cc1OC,48,0,2,80*,/,8,85*,0.71,13
CCCCNC(=O)C1CCN(C(=O)Nc2ccc(C)cc2)CC1,-4,-2,1,62*,32,-5,57*,0.85,/
Nc1ccc(-c2nc3ccccc3s2)cn1,-81,1,-133,21,/,-96,/,/,/
CCn1c(=O)cc(OCC(=O)N2CCCC2)c2ccccc21,6,1,-14,/,16,16,/,/,/
O=C(CSc1nc(-c2ccco2)cc(C(F)(F)F)n1)Nc1ccc(C(=O)N2CCOCC2)cc1,-12,2,11,59*,36,-3,90*,-0.19,9
COc1ccc(N2CCCC2)c(NC(=O)c2ccc(Br)o2)c1,-1,-1,-2,13,/,8,/,/,/
Cc1cccc(Nc2c([N+](=O)[O-])ccc3nonc23)c1,12,0,-2,-8,/,-8,/,/,/
COc1ccc(Cl)cc1C(=O)NNC(=O)CSc1nncn1C,-2,3,0,/,-6,6,/,/,/
COc1ccc(C)cc1NC(=O)C/C(C)=N/NC(=O)Cc1cccc2ccccc12,-14,1,-12,72*,/,6,70*,-0.61,11
C=CCSc1nnc(NC(=O)CCN2C(=O)C3CC=CCC3C2=O)s1 (stereo unspecified),-6,1,0,/,-35,6,/,/,/
COc1cc(-c2[nH]ncc2CN2CCN(Cc3cccs3)CC2)cc(OC)c1OC,23,-1,4,-31,21,-10,/,/,/
Cc1ccc(C(C(=O)NC2CCCCC2)N(C(=O)c2csnn2)C2CCCC2)o1 (stereo unspecified),0,-1,-11,52*,/,7,81*,-0.24,13
SMILES,Gli-Sufu block,hiPSC survival,Jurkat NFkB inh,Lipid droplet,H9c2 TAG inh,697 NFkB inh,Hep lipid conf,AML12 cytotox,AML12 tox ATP
CCCCCn1c(N)c(-c2nc3ccccc3s2)c2c([N+](=O)[O-])nn(CC)c(=O)c21,-2,0,4,72*,/,-1,73*,-0.72,-14
CCOC(=O)C(NC(=O)c1ccccc1)(OCc1ccccc1)C(F)(F)F (stereo unspecified),5,-1,-3,54*,/,-14,66*,-0.86,15
COc1ccc(CCN2C(=O)CC(N3CCOCC3)C2=O)cc1OC (stereo unspecified),4,-3,-9,51*,-5,16,25,-0.31,/
CN(C)/C=N/n1cnc2ccccc2c1=O,-1,0,-6,61*,3,7,-24,-0.36,/
CC(NC(=O)[C@@H](C)NC(=O)[C@@H]1Cc2ccccc2CN1C(=O)OC(C)(C)C)c1ccccc1 (stereo partly specified),1,0,-16,68*,/,2,76*,-0.24,13
O=C(O)[C@H]1CCC(=O)N1Cc1ccco1,3,0,-13,9,8,-8,/,/,/
O=C(O)c1cc2c(ccc3ccccc32)o1,2,2,2,/,/,13,/,/,/
CCN1CCN(c2cc(C)c3cc(NC(=O)CCC(=O)Nc4ccc(OC)cc4OC)ccc3n2)CC1,16,0,-14,89*,/,-14,94*,0.97,16
COc1cccc(C2CC(=O)Nc3cc(C)c(C)cc32)c1 (stereo unspecified),/,-2,/,/,-26,/,/,/,/
CC(=O)c1cccc(NC(=O)CN(Cc2ccccc2)S(C)(=O)=O)c1,18,1,1,-8,/,-13,/,/,/
Cn1c(=O)cc(OCCCC(=O)Nc2ccccn2)c2ccccc21,9,0,0,/,/,34,/,/,/
COc1ccc(CCNC(=O)CC(c2ccccc2)c2cc(C)ccc2O)cc1OC (stereo unspecified),5,0,-18,53*,/,20,30,0.95,/
c1cc2c(cc1-c1csc(NNC3=NCCCCC3)n1)OCCO2,-21,/,-42,90*,/,-53,100*,-0.51,39
CCOc1ccc(CCNC(=O)CSc2cc(=O)n(C)c3ccccc23)cc1OCC,-1,-3,12,98*,/,8,106*,-0.049,14
